ChEMBL document CHEMBL3785072, “2,6-Di(arylamino)-3-fluoropyridine Derivatives as HIV Non-Nucleoside Reverse Transcriptase Inhibitors” (J Med Chem, 2016)

Experiments:
[1] = system: Human immunodeficiency virus 1; test: Antiviral activity against R5-tropic HIV1 subtype B BaL infected in human TZM-bl cells assessed as viral inhibition pre-incubated for 30 mins prior to infection measured after 48 hrs by luciferase assay; assay type: functional, organism-based
How it was run: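 TZM-bl cells (10^4/well at 10^5 cells/mL, medium with 30 µg/mL DEAE dextran) pre-incubated with serial compound dilutions 30 min at 37 °C, 5% CO2. Then infected with 200 TCID50 HIV-1 BaL and incubated 48 h. Luciferase read-out expressed as % inhibition vs untreated controls. EC50 from non-linear regression. Triplicate wells, ≥3 independent experiments.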

[2] = Selectivity index, ratio of CC50 for human TZM-bl cells to EC50 for R5-tropic HIV1 subtype B BaL infected in human TZM-bl cells; assay type: toxicity, cell-based; conditions: for selectivity ratio: TZM-bl cells, read-out: Selectivity Index
[3] = system: Human immunodeficiency virus 1; test: Antiviral activity against efavirenz resistant R5-tropic HIV1 subtype C VI829 expressing reverse transcriptase L100I-K103N mutant infected in human TZM-bl cells assessed as viral inhibition pre-incubated for 30 mins prior to infection measured after 48 hrs by luciferase assay; assay type: functional, organism-based; conditions: Human immunodeficiency virus 1, VI829, TZM-bl
How it was run: (§1)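 TZM-bl cells (10^4 per well, at 10^5 cells/mL in medium with 30μg/mL DEAE dextran) pre-incubated with serial compound dilutions, then infected with 200 TCID50 of resistant HIV-1; luciferase read after 48 h. Inhibition expressed as % of untreated controls; EC50 by non-linear regression. Triplicate wells, at least three independent experiments.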

[4] = system: Human immunodeficiency virus 1; test: Antiviral activity against nevirapine resistant R5-tropic HIV1 subtype C VI829 expressing reverse transcriptase Y181C mutant infected in human TZM-bl cells assessed as viral inhibition pre-incubated for 30 mins prior to infection measured after 48 hrs by luciferase assay; assay type: functional, organism-based; conditions: Human immunodeficiency virus 1, VI829, TZM-bl; how it was run: as §1
[5] = system: Human immunodeficiency virus 1; test: Antiviral activity against HIV1 NL4.3 expressing reverse transcriptase K103N-Y181C mutant infected in human TZM-bl cells assessed as viral inhibition pre-incubated for 30 mins prior to infection measured after 48 hrs by luciferase assay; assay type: functional, organism-based; conditions: Human immunodeficiency virus 1, NL4.3, TZM-bl; how it was run: as §1
[6] = system: Human immunodeficiency virus 1; test: Antiviral activity against HIV1 NL4.3 expressing reverse transcriptase K103N mutant infected in human TZM-bl cells assessed as viral inhibition pre-incubated for 30 mins prior to infection measured after 48 hrs by luciferase assay; assay type: functional, organism-based; conditions: Human immunodeficiency virus 1, NL4.3, TZM-bl; how it was run: as §1
[7] = Human immunodeficiency virus 1, BaL, TZM-bl

EC50 [1, 7] [nM] | Structure (SMILES) | selectivity ratio [2] | EC50 [3] [nM] | EC50 ([1]; tzm-bl) [nM] | Selectivity Index ([2]; tzm-bl) | EC50 [4] [nM] | EC50 [5] [nM] | EC50 [6] [nM]
4.6 | Cc1cc(/C=C/C#N)cc(C)c1Nc1ccc(F)c(Nc2ccc(/C=C/C#N)cc2)n1 | 19000 |  |  |  |  |  | 
30 | Cc1cc(C)c(Nc2cccc(Nc3ccc(C#N)cc3)n2)c(C)c1 | 1400 |  |  |  |  |  | 
11 | Cc1cc(/C=C/C#N)cc(F)c1Nc1ccc(F)c(Nc2ccc(C#N)cc2)c1 (mixture of isomers) | 6100 |  |  |  |  |  | 
63 | Cc1cc(/C=C/C#N)ccc1Nc1ccc(F)c(Nc2ccc(Cl)cc2)n1 | 380 |  |  |  |  |  | 
4.5 | Cc1cc(/C=C/C#N)cc(C)c1Nc1ccc(F)c(Nc2ccc(C#N)cc2)c1 (mixture of isomers) | 7400 |  |  |  |  |  | 
260 | Cc1ccc(Oc2ccc(F)c(Nc3ccc(C#N)cc3)n2)cc1 | 390 |  |  |  |  |  | 
400 | Cc1cc(/C=C/C#N)ccc1Nc1ccc(F)c(Nc2ccc(F)cc2)n1 | 210 |  |  |  |  |  | 
8.6 | Cc1cc(C)c(Oc2ccc(F)c(Nc3ccc(C#N)cc3)n2)c(C)c1 | 6400 |  |  |  |  |  | 
6.2 | Cc1cc(/C=C/C#N)cc(C)c1Nc1ccc(F)c(Nc2ccc(F)cc2)n1 (mixture of isomers) | 8100 |  |  |  |  |  | 
58 | Cc1cc(/C=C/C#N)ccc1Nc1ccc(F)c(Nc2ccc(C#N)cc2)c1 (mixture of isomers) | 89 |  |  |  |  |  | 
3.3 | N#C/C=C/c1cc(F)c(Nc2ccc(F)c(Nc3ccc(C#N)cc3)n2)c(F)c1 (mixture of isomers) | 4600 |  |  |  |  |  | 
53 | COC(=O)/C=C/c1cc(C)c(Nc2ccc(F)c(Nc3ccc(Cl)cc3)n2)c(C)c1 | 950 |  |  |  |  |  | 
51 | Cc1cc(C#N)cc(C)c1Nc1ccc(F)c(Nc2ccc(F)cc2)n1 | 830 |  |  |  |  |  | 
0.9 | Cc1cc(/C=C/C#N)cc(C)c1Nc1ncc(F)c(Nc2ccc(C#N)cc2)n1 (mixture of isomers) | > 42000 |  |  |  |  |  | 
15 | Cc1cc(C#N)cc(C)c1Nc1ccc(F)c(Nc2ccc(Cl)cc2)n1 | 2000 |  |  |  |  |  | 
2.8 | Cc1cc(C#N)cc(C)c1Nc1ncc(F)c(Nc2ccc(C#N)cc2)n1 | > 36000 |  |  |  |  |  | 
23 | COC(=O)c1ccc(Nc2nc(Nc3c(C)cc(/C=C/C#N)cc3C)ccc2F)cc1 | 2100 |  |  |  |  |  | 
6.3 | Cc1cc(/C=C/C#N)cc(C)c1Nc1ccc(F)c(Nc2ccc(Cl)cc2)n1 (mixture of isomers) | 6600 |  |  |  |  |  | 
480 | N#C/C=C/c1ccc(Nc2ccc(F)c(Nc3ccc(C#N)cc3)n2)cc1 (mixture of isomers) | 14 |  |  |  |  |  | 
84 | COC(=O)/C=C/c1cc(C)c(Nc2ccc(F)c(Nc3ccc(F)cc3)n2)c(C)c1 | 610 |  |  |  |  |  | 
4.4 | COC(=O)/C=C/c1cc(C)c(Nc2ccc(F)c(Nc3ccc(C#N)cc3)n2)c(C)c1 | 13000 |  |  |  |  |  | 
11 | Cc1cc(/C=C/C#N)ccc1Nc1ccc(F)c(Nc2ccc(C#N)cc2)n1 (mixture of isomers) | 24000 |  |  |  |  |  | 
8.8 | Cc1cc(C#N)cc(F)c1Nc1ccc(F)c(Nc2ccc(C#N)cc2)n1 | 4600 |  |  |  |  |  | 

Structure (SMILES) | EC50 [1, 7] [nM] | selectivity ratio [2] | EC50 [3] [nM] | EC50 ([1]; tzm-bl) [nM] | Selectivity Index ([2]; tzm-bl) | EC50 [4] [nM] | EC50 [5] [nM] | EC50 [6] [nM]
Cc1cc(/C=C/C#N)cc(C)c1Nc1ccc(F)c(Nc2ccc(C#N)cc2)n1 | 1.5 | 62500 | 540 | 1.6 | 37500 | 8.1 | 554 | 7.8
Cc1cc(C)c(Nc2ccc(F)c(Nc3ccc(C#N)cc3)n2)c(C)c1 | 8.3 | 2000 | > 10000 |  |  | 130 |  | 
Cc1cc(/C=C/C#N)cc(F)c1Nc1cccc(Nc2ccc(C#N)cc2)n1 (mixture of isomers) | 5.5 | 5500 | 1100 |  |  | 255 |  | 
Cc1cc(/C=C/C#N)cc(F)c1Nc1ccc(F)c(Nc2ccc(C#N)cc2)n1 | 1 | > 100000 | 272 |  |  | 25 | > 1000 | 36
Cc1cc(C)c(Nc2ccnc(Nc3ccc(C#N)cc3)n2)c(C)c1 [DAPIVIRINE] | 1.4 | 2000 | > 1000 |  |  | 11 | 92 | 2.8
Cc1cc(/C=C/C#N)cc(C)c1Nc1cccc(Nc2ccc(C#N)cc2)n1 (mixture of isomers) | 3.5 | 11000 | > 1000 |  |  | 91 |  | 
Cc1cc(/C=C/C#N)cc(C)c1Nc1ccnc(Nc2ccc(C#N)cc2)n1 [RILPIVIRINE] | 0.72 | 10700 | 3.6 |  |  | 2.5 | 3.1 | 0.7
Cc1cc(C#N)cc(C)c1Nc1cccc(Nc2ccc(C#N)cc2)n1 | 25 | 930 | 6600 |  |  | 1500 |  | 
Cc1cc(C#N)cc(C)c1Nc1ccc(F)c(Nc2ccc(C#N)cc2)n1 | 4.7 | 7100 | > 10000 |  |  | 91 |  | 
